Data: publication PMC10413622 (Nuclear medicine and biology, 2022)
Entries after “also recorded” stand apart in the source; their conditions may differ.

Assays:
Caco-2 cells = experiment: Caco-2 permeability assay; assay type: in vitro ADME; settings: 10 μM, pH 7.4, 2 h
Outline: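 Caco-2 cells grown in DMEM under 5% CO₂, seeded at 5 × 10⁵/well on polycarbonate filter inserts and differentiated 21 ± 4 days. Test compound at 10 μM final in HBSS with 25 mM HEPES, pH 7.4, 37 °C, added donor side. A→B and B→A runs were done with and without elacridar. Receiver was sampled over 2 h and donor at 0 and 2 h, then analysed by LC-MS/MS. Papp = […]/(A × C₀,donor) × 10⁶.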

[1] = Microsome stability assay; assay type: in vitro ADME, mouse; settings: 1 μM test compound, NADPH, 37 °C
Outline: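 Mouse liver microsomes in 100 mM K₃PO₄ pH 7.4 with 10 mM MgCl₂ and 1 μM test compound were pre-incubated 10 min at 37 °C. Reactions were started with 1 mM NADPH. They were quenched at 0, 10, 20 and 40 min with stop solution in acetonitrile, centrifuged at 4000g for 20 min, diluted in 0.1% formic acid and quantified by LC-MS/MS.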

[2] = tested on: other purinergic receptors; settings: cited from earlier work
P2Y12R = settings: read-out: IC50 (affinity); cited from earlier work
[3] = determined at pH 6.8; cited from earlier work
[4] = In vitro human plasma stability of radiotracer; assay type: in vitro ADME; settings: 37 °C, HPLC
Outline: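 Formulated radiotracer (46 μCi) was mixed into human plasma, with aliquots held at 37 °C. Aliquots were quenched at 0, 5, 15, 30 and 60 min with ice-cold MeCN and centrifuged at 12,500g for 10 min. Supernatant went to radio-HPLC (C18, 70–95% MeCN with 0.1% TFA over 15 min). Controls of tracer without plasma were run at 0 and 60 min.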

[5] = MicroPET imaging in rhesus macaque; assay type: in vivo; settings: rhesus macaque n = 1, i.v. bolus, 60 min dynamic scan
Outline: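 One mature female rhesus monkey (9.36 kg) was anaesthetised with Telazol, intubated, and maintained on isoflurane, with a hind-limb venous catheter and head secured. Tracer 4.90 mCi was given as a bolus over 1 min. The brain was imaged for 60 min (5×1, 2×2.5, 2×5, 4×10 min frames), with attenuation and scatter correction and 3D MAP reconstruction. A whole-brain volumetric ROI drawn on the summed image gave the TAC.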

[6] = mouse, in vivo, 1 h
[7] = Dynamic PET/CT imaging in mice; assay type: in vivo, mouse
Outline: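 Subjects were female C57BL/6 wild-type mice aged 3 months and one male P2Y12R total-KO mouse (C57BL/6 background, 11 months), under isoflurane (2–3.5% induction, 1–2.5% maintenance). Tracer was given by tail vein at 300 μCi, formulated in saline with 10% ethanol. Imaging was 60 min list-mode dynamic PET (4×15 s, 4×1 min, 11×5 min), OSEM-3D with scatter and attenuation correction, then CT. ROIs were applied to dynamic data to give TACs in %ID/g.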

[8] = Stability of radiotracer in formulation; assay type: physicochemical
[9] = mice, i.v., 5 min post injection

Caco-2 efflux ratio BA/AB (Caco-2 cells)	Caco-2 apparent permeability AB (Caco-2 cells; A→B)	half-life in mouse liver microsomes [1] [min]	intact tracer after incubation in human serum ([4]; 60 min incubation) [%]	peak brain uptake (PET) [5] [SUV]	ex vivo biodistribution, blood [6]	ex vivo biodistribution, brain [6]	ex vivo biodistribution, liver [6] [%ID/g]	CNS uptake in P2Y12R knockout mouse (PET) ([7]; P2Y12R total KO male mouse n = 1, 60 min dynamic scan)	brain uptake (PET) [7, 9] [%ID/g]	liver uptake (PET) [7, 9] [%ID/g]	brain peak uptake (PET) ([7]; naïve wild-type mice n = 3, i.v., 15 s post injection) [%ID/g]	intact tracer after incubation in formulation ([8]; 90 min in formulation (saline with 10% ethanol)) [%]	time stable in formulation and resistant to radiolysis ([8]; post end-of-synthesis) [min]	SMILES	selectivity for P2Y12R over other purinergic receptors [2]	IC50 (P2Y12R) [nM]	logD [3]	loss of parent / radio-metabolites in human plasma ([4]; 0-60 min incubation)
5.3	4.48	37												CCOC(=O)c1cc(C#N)c(N2CCC(C(=O)NS(=O)(=O)Cc3ccccc3)CC2)nc1C [AZD1283]	selective for P2Y12R over other purinergic receptors	11	2.8	
			> 99	0.37	0.9% ± 0.40 %ID/g	0.02% ± 0.01 %ID/g	106 ± 29.70	no CNS uptake	0.55 ± 0.37	58.28 ± 18.75	3.46 ± 2.0	> 99	> 90	CCOC(=O)c1cc([11C]#N)c(N2CCC(C(=O)NS(=O)(=O)Cc3ccccc3)CC2)nc1C [[^11C]AZD1283]				no loss of parent or detection of radio-metabolites; also recorded: no loss of parent tracer or appearance of radio-metabolites
